Assay outcomes (PubChem)
In the library only some 1.5% were active in any assay of this set; here they are far more common.
Tb hexokinase: blocks Trypanosoma brucei hexokinase 1 activity | recombinant TbHK1, G6PDH-coupled NADH A340 | inhibition, % at 10 µM | 0.11% of 220,000 active;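 active = inhibition of 50% or more in the single-dose primary screen; inactive = inhibition below 50%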
bCat nuc transl: beta-catenin nuclear translocation modulation | HeLa beta-catenin nuclear translocation, immunofluorescence imaging | nuclear translocation activity, % at 5 µM | 0.3% of 190,000 active | AID 1665;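 active = nuclear translocation activity above 50% at 5 µM, with a well cell count of 50 or more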;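 note: per-cell ratio of nuclear to cytoplasmic median beta-catenin stain intensity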
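Technique: fluorescence imaging of beta-catenin antibody stain plus DAPI / Material: human HeLa cell line / Incubation: compound treatment 24 h, 37°C, 5% CO2 / Read-out basis: % activation of per-cell nuclear versus cytoplasmic median beta-catenin signal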
Rad51 HR inh: Rad51 (human) homologous recombination inhibition; Q06609; hRad51 DNA strand exchange, fluorescence dequenching; inhibition, % at 10 µM; 0.085% of 200,000 active; AID 1385;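 active = inhibition above 40% at the single screening dose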
Target sequence (Q06609 whole entry, looked up): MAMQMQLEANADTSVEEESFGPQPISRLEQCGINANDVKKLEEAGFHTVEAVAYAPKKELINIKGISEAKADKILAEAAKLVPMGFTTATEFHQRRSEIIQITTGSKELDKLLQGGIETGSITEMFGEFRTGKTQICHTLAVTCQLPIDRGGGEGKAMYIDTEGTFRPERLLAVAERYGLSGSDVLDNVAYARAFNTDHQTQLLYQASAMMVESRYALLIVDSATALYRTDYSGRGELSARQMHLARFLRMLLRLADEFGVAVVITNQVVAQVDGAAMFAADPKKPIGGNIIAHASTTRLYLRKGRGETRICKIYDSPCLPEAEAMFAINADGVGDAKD
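System: human Rad51 nucleoprotein filaments preassembled on unlabelled ssDNA. Reagent: labelled 47-mer dsDNA for strand exchange. Schedule: 30-min compound preincubation and 15-min exchange, both room temperature. Measured by: FRET fluorescence dequenching, excitation 485 nm, emission 520 nm. Read-out: Fluorescence-based percent inhibition, control- and blank-normalised. Benchmarks: plate controls and plate blanks.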
MT stabilizer: stabilizes microtubules in HeLa cells; HeLa tubulin immunostaining HCS, 24 h; share of cells brighter than vehicle mean+2SD; % tubulin-high responders, % at 10 µM; 0.83% of 200,000 active;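 active = plate Z-score above 3 for both tubulin-high and condensed-nucleus cell shares, with cell loss under 80%, at 10 µM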;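 note: anti alpha tubulin signal scored within the nucleus-defined area of each cell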
Dynein cargo inh: dynein cargo transport inhibition. 3617.4 mouse cells, GR-EGFP nuclear translocation imaging; test concentration mostly 20 µM; stimulated with dexamethasone, 1 µM; stronger effect = lower value. z-score, hits read low. 0.47% of 220,000 active. AID 1381;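 active = plate z-score of nuclear minus cytoplasmic receptor signal below a set negative limit, without overly bright fluorescence or cell loss, cut at about -3.5 in these data, passing the limit was not always enough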;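 note: z-score of nuclear minus cytoplasmic ring GR-EGFP intensity difference per well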
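Buffer or medium: tet-free medium with charcoal-stripped serum / Also added: dexamethasone agonist, 1.0 µM final, for 30 min / Timing: induction 48 h, compound 1 h, agonist 30 min / Measured by: high-content fluorescence imaging after fixation / Read-out: nuclear-to-cytoplasmic GR-EGFP distribution per well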
Each line names hits and unclear results; the compound was inactive in the other large screens; ! = repeats disagree.

CN(C)CCNC(=O)c1ccc(Cl)s1	none
O=C(N/N=C/c1ccc(Cl)cc1)c1cc(-c2cccnc2)nc2ccccc12	none
Cc1cc(Oc2cc(N)cc([N+](=O)[O-])c2)ccc1Cl	none
O=C(N/N=C/c1ccc(Cl)cc1)c1sccc1OCc1ccc(F)cc1	MT stabilizer 19 (no result: Dynein cargo inh)
CCn1c(SCC(=O)N2CCCc3ccccc32)nnc1-c1ccco1	none
O=C(O)COCC(=O)Nc1ccc(Oc2ncnc3cc(Cl)ccc23)nc1	none (no result: MT stabilizer)
O=C(N/N=C/c1ccsc1)c1cc(-c2cccs2)nc2ccccc12	MT stabilizer 10
Cc1nnc(SCc2cn3ccsc3n2)n(N)c1=O	none
COC(=O)c1oc2ccc(Br)cc2c1NC(=O)CN1CCN(C)CC1	none (no result: bCat nuc transl)
CCc1nn(-c2cc(Cl)ccc2OC)c2c1C(=O)CCC2	MT stabilizer 27
NC(N)=N/N=C/c1ccc(OS(=O)(=O)c2ccccc2)cc1	MT stabilizer 9.2
Cc1ccc(C(=O)N2CCN3C(=O)c4ccccc4C23c2ccc(Cl)cc2)cc1 (stereo unspecified)	none
O=C(NCCCN1CCOCC1)C(=O)N/N=C/c1c2ccccc2cc2ccccc12	MT stabilizer 22
CC1(C)OC(=O)C(=NNc2ccccc2C(=O)O)C(=O)O1	none (no result: MT stabilizer)
Cc1ccc2c(c1)c1c(n2CC(O)CNC(CO)(CO)CO)CCCC1 (stereo unspecified)	none (no result: bCat nuc transl)
Cc1cc(C)n(S(=O)(=O)Cc2ccccc2)n1	none
COC(=O)c1ccc(C(=O)O)nc1	none (no result: MT stabilizer)
O=C1CC2(CCCCCC2)Oc2ccccc21	none (no result: Tb hexokinase, bCat nuc transl, MT stabilizer, Dynein cargo inh)
CCN(CC)c1ccc(/C=C(/C#N)c2nc3ccccc3[nH]2)c(OC(C)C)c1	MT stabilizer 60 (no result: bCat nuc transl)
COc1ccc(-c2oc(NC(=O)CSc3ncn[nH]3)c(C#N)c2-c2ccc(OC)cc2)cc1	MT stabilizer 47
Cc1cc(C)c(O)c(C2(O)C(=O)c3ccccc3C2=O)c1	none (no result: MT stabilizer)
CCCCCc1ccc(OCCCC[n+]2ccccc2)c(CCCCC)c1	MT stabilizer 28
COc1ccc2[nH]c(=O)c(CN(CC3CCCO3)C(=O)Nc3ccccc3OC)cc2c1 (stereo unspecified)	MT stabilizer 40
O=C(O)c1cccc(N/N=C/c2cn(-c3ccccc3)nc2-c2cccs2)c1	none
CCC(C)(C)c1ccc(OCCCC[n+]2ccccc2)c(C(C)(C)CC)c1	Dynein cargo inh -3.7 (no result: bCat nuc transl)
COc1cc(Cl)nn(-c2ccccc2)c1=O	none
O=C(COC(=O)c1ccc(Br)o1)NCC1CCCO1 (stereo unspecified)	none
CC(Oc1ccc(Cl)cc1Cl)C(=O)Nc1ccncc1 (stereo unspecified)	bCat nuc transl 52, MT stabilizer 56
CC1C/C(=C/c2cccn2C)C(=O)/C(=C/c2cccn2C)C1 (stereo unspecified)	none (no result: bCat nuc transl)
COc1ccc2oc(=Nc3cccc(F)c3)c(C(N)=O)cc2c1	bCat nuc transl 61
Cc1ccccc1NC(=O)CSC1=C(C#N)C(c2ccsc2)CC(=O)N1 (stereo unspecified)	MT stabilizer 26
COc1ccc(S(=O)(=O)N2CCC(N3CCN(c4ccccc4OC)CC3)CC2)cc1	none (no result: MT stabilizer)
Cc1ccc(N=C2NC(=O)/C(=C\c3ccc(C)s3)S2)cc1	MT stabilizer 6.3
CN(C)S(=O)(=O)c1ccc(C(=O)N2CCN=C2SCc2ccccc2)cc1	none
COc1ccc(CN2CCN(C(=O)C3CC(=O)N(C4CCCCCC4)C3)CC2)c(OC)c1OC (stereo unspecified)	none
CC1CCc2ccccc2N1C(=O)c1cccs1 (stereo unspecified)	none
Cc1ccc(NC(=O)c2cc(N3CCOCC3)nc3ccccc23)cc1	MT stabilizer 24
COc1ccc(-c2cc(C(=O)N3CCN(c4ccccc4)CC3)c3ccccc3n2)cc1OC	none
CCC(=O)OCCNc1cc(Sc2nc3ccccc3s2)c2nonc2c1[N+](=O)[O-]	none (no result: bCat nuc transl)
Cc1cccc2cc(C#N)c(NCCNC(=O)COc3ccccc3)nc12	none
O=c1[nH]c(/C=C/c2cccc3ccccc23)nc2ccccc12	none (no result: Rad51 HR inh)
COc1cc(CN2CCN(c3ccc(C)cc3)CC2)cc([N+](=O)[O-])c1O	Rad51 HR inh 117
N#C/C(=C\c1ccncc1)c1nc2ccccc2[nH]1	none
COc1cc(N=c2ssnc2Cl)cc(OC)c1OC	none (no result: bCat nuc transl)
Cc1sc(-n2c(C)cc(/C=C3\SC(=S)NC3=O)c2C)c(C#N)c1C	bCat nuc transl 80
CCCCCc1ccc(OCCCC[n+]2cccc(C)c2)c(CCCCC)c1	MT stabilizer 56
CS(=O)(=O)N1CCN(C(=O)c2ccc(Cl)s2)CC1	Rad51 HR inh 43
O=C(N/N=C/c1ccccn1)c1cc(-c2ccncc2)nc2ccccc12	none
CNC(=O)c1ncoc1-c1ccc(Cl)cc1	none (no result: MT stabilizer)
Nn1c(SCC(=O)NC2CCCCC2)nnc1-c1ccc(Cl)cc1	none
OCC1(CCc2ccccc2)CCN(Cc2cnc(N3CCCC3)s2)CC1	none (no result: Rad51 HR inh)
COC(=O)N/N=C1\CCCc2ccccc21	none (no result: bCat nuc transl)
O=C1OCC2=C1C(c1ccccc1)CC(=O)N2c1ccccc1 (stereo unspecified)	Rad51 HR inh 51
c1ccc(-c2ccccc2OCCOCCN2CCCCC2)cc1	none
COc1ccc(N(C)C(=S)Oc2ccc(C(=O)Nc3ccccc3)cc2)cc1	MT stabilizer 44
CCCC(=O)Nc1nc2ccc(NC(=O)c3ccccc3F)cc2s1	MT stabilizer 34
Cc1nc2ccc(NS(=O)(=O)c3c(C)c(C)cc(C)c3C)cc2s1	MT stabilizer 44
COc1ccc(S(=O)(=O)N2c3ccccc3OCC2c2ccccc2)cc1 (stereo unspecified)	MT stabilizer 23 (no result: Dynein cargo inh)
COc1ccccc1NC(=O)Nc1ccc(F)c(F)c1	Rad51 HR inh 41
O=c1oc2ccccc2c(Nc2ccc3ccccc3c2)c1[N+](=O)[O-]	MT stabilizer 46
CCOc1ccc(S(=O)(=O)N(C(=O)c2ccco2)c2cc3sc(=O)oc3c3ccccc23)cc1	MT stabilizer 19
CCOc1ccc(/C=N/NC(=O)c2c(C)n(C)c3ccc(OC)cc23)cc1	MT stabilizer 17
O=C(OCc1nnc(-c2ccc(Cl)cc2)o1)c1ccc(O)cc1	none
CNC(=O)NC(=O)CSc1ncc(C(F)(F)F)cc1Cl	none
Cc1nc(COC(=O)c2ccc(CO)cc2)cs1	none
Cc1cc(C)c(S(=O)(=O)Nc2ccc3c(c2)CCC3)c(C)c1	MT stabilizer 14
CCCCCOc1ccc(Br)cc1CSC(=N)N	bCat nuc transl 89
CCOc1ccccc1C(=O)Nc1nccs1	Rad51 HR inh 134
Cc1ccc2c(c1)c1c(n2CC(O)CNC2CCCCC2)CCCC1 (stereo unspecified)	MT stabilizer 36
Oc1ccccc1OCc1nc2ccccc2s1	none
O=C(NN1C(=O)/C(=C/C=C/c2ccco2)SC1=S)c1ccccc1O	Tb hexokinase 63 (no result: MT stabilizer)
O=c1c2c3c(sc2ncn1/N=C/c1cccnc1)CCCC3	none
